From PubChem BioAssay AID2539 (The Scripps Research Institute Molecular Screening Center, 2010)
The source made the active and inactive calls.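 How the source made its calls: active means at least 50% inhibition of the cell reactive oxygen species light signal; inactive means the rest.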

What was measured:
Test in all cases: NADPH oxidase isoform panel inhibitors – cell-based, HEK293 transfected, luminol chemiluminescence, powder samples, selectivity assay for NOX1 inhibitor project, late-stage follow-up (AID 2539)
[1] = target: NADPH oxidase 2 (Homo sapiens) (UniProt P04839); details: HEK293 transfected NOX2/3/4, luminol ROS chemiluminescence; NOX2; at 10 µM; stronger effect = higher value
Sequence of NADPH oxidase 2 (Homo sapiens) (P04839 whole entry, looked up): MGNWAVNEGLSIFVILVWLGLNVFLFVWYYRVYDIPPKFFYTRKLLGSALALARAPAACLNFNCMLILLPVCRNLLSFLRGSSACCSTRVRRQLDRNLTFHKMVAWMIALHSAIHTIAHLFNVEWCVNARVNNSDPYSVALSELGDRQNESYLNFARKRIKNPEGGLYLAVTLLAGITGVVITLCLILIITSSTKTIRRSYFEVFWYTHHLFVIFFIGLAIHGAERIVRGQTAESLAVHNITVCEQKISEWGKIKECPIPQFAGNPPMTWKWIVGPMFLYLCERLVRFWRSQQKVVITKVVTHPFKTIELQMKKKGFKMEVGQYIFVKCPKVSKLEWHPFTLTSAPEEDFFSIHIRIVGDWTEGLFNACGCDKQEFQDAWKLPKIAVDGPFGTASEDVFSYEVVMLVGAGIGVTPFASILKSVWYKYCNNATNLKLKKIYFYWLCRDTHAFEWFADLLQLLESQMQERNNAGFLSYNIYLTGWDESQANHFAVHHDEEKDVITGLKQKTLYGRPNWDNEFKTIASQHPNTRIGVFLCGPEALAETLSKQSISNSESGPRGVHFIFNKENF
How it was run: (§1)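 Material: transfected HEK/293 cells expressing NOX2, NOX3 or NOX4 / Reagent: luminol with horseradish peroxidase as ROS probe / Doses: single compound dose of 10 µM / Times: compounds added 16 h post-transfection, 2 h before probe / Measured by: luminol/HRP chemiluminescence reporting cellular ROS / Replicates: each compound tested in triplicate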

[2] = target: NADPH oxidase 3 (Homo sapiens) (UniProt Q9HBY0); details: HEK293 transfected NOX2/3/4, luminol ROS chemiluminescence; NOX3; at 10 µM; stronger effect = higher value
Sequence of NADPH oxidase 3 (Homo sapiens) (Q9HBY0 whole entry, looked up): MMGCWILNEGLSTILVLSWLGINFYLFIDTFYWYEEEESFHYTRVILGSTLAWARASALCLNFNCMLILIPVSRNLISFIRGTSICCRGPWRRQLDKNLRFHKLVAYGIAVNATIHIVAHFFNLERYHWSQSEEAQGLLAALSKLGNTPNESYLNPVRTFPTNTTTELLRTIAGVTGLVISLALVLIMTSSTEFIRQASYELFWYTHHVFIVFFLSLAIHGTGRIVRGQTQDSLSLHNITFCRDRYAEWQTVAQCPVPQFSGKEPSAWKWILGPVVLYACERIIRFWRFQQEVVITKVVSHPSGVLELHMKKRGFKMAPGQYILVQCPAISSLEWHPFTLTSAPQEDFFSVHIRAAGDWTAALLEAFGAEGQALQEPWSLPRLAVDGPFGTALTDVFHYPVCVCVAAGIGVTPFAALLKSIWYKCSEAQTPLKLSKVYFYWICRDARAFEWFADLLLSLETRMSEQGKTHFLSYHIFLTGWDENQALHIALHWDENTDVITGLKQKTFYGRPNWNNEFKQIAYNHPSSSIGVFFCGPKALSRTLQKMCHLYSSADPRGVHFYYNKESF
How it was run: as §1

[3] = target: NADPH oxidase 4 (Homo sapiens) (UniProt Q9NPH5); details: HEK293 transfected NOX2/3/4, luminol ROS chemiluminescence; NOX4; at 10 µM; stronger effect = higher value
Sequence of NADPH oxidase 4 (Homo sapiens) (Q9NPH5 whole entry, looked up): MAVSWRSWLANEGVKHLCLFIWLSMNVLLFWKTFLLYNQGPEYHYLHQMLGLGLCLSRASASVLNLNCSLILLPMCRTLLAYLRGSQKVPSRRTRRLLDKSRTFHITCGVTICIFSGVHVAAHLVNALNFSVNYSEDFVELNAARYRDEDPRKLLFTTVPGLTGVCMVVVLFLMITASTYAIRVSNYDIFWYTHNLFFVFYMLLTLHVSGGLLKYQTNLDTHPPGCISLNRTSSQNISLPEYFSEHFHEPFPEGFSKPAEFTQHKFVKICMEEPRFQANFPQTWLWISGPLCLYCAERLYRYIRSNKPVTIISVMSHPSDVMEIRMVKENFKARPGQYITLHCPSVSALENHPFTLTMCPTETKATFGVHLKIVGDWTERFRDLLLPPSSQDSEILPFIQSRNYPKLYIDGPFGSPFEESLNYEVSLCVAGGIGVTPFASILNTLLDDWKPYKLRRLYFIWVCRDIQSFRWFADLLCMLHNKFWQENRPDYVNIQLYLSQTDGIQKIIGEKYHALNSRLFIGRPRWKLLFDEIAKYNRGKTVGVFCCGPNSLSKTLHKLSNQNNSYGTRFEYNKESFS
How it was run: as §1

Row | inhibition [1] | inhibition [2] | inhibition [3] | SMILES
1 | 32% (inactive) | 52% | 52% | CN(C)c1ccc(NC(=O)Nc2ccc(OCc3ccccc3)cc2)cc1
2 | -3% (inactive) | 3% (inactive) | 3% (inactive) | O=C(Oc1ccccc1N1CCCCC1)c1sc2ccccc2c1Cl
3 | -7% (inactive) | 61% | 61% | COc1cc(-c2nc(-c3ccccc3)c(-c3ccccc3)[nH]2)ccc1O
4 | 2% (inactive) | -24% (inactive) | -24% (inactive) | c1ccc2c(c1)Nc1nc3ccccc3nc1N2
5 | 6% (inactive) | 25% (inactive) | 25% (inactive) | Cc1cc(Cl)ccc1NC(=S)NNC(=S)Nc1ccc(F)cc1
6 | 20% (inactive) | 10% (inactive) | 10% (inactive) | FC(F)(F)c1ccc2c(c1)Nc1ccccc1S2
7 | 19% (inactive) | 3% (inactive) | 3% (inactive) | CN(C)c1ccc(/C=N/Nc2c(Cl)cncc2Cl)cc1
